Results published in ChEMBL document CHEMBL1158389, “Highly twisted adamantyl arotinoids: synthesis, antiproliferative effects and RXR transactivation profiles” (Eur J Med Chem, 2009).
Active and inactive are the calls of the source. The calls are words filed in the database; no cut-off is given here.

Experiments:
[1] = system: Jurkat; experiment: Induction of apoptosis in human Jurkat T cells assessed as induction of DEVDase activity at 4 uM after 4 hrs by fluorescence assay; assay type: functional, cell-based
Outline: (§1)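 Jurkat cells (40,000/well, 10^6 cells/mL, RPMI with 0.5% FBS) were treated for 4 h; controls got 0.1% DMSO. Lysis was in CE buffer (PIPES pH 7, NP-40, cytochalasin B, protease inhibitors) for 30 min at 4 °C. Lysates were mixed with 2x caspase buffer (HEPES pH 7.4, CHAPS, sucrose) holding 100 μM Ac-DEVD-AFC and incubated at 37 °C for 30 min. AFC was read every 2 min, ex 390/em 510 nm.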

[2] = biological target: T1, Retinoic acid receptor alpha (Homo sapiens) (UniProt P10276); experiment: Inhibition of transactivation activity of Gal4-LBD fused human RARalpha (156 to 454) transfected in atRA-stimulated african green monkey CV1 cells at 0.2 uM after 6 hrs by Dual-light chemiluminescent assay; assay type: cell-based
T1 sequence (whole entry): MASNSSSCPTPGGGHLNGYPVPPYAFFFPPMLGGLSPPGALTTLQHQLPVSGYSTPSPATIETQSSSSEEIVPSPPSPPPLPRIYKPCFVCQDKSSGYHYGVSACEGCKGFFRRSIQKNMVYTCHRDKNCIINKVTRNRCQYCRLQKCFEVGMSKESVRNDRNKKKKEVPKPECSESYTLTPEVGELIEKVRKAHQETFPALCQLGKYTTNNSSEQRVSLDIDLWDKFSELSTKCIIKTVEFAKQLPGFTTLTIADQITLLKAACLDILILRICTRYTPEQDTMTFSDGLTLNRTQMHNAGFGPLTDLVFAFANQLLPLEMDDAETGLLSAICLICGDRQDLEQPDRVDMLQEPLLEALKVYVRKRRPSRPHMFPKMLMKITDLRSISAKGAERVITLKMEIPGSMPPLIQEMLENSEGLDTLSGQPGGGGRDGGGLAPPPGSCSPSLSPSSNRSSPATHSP
Outline: (§2)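 Gal4 DBD (1–147) was fused to hRARα (156–462) or hRARβ (169–448) LBD. CV-1 cells (20,000/well) were co-transfected with 10 ng Gal4-LBD, 100 ng UAS-luciferase and 25 ng β-gal vector. After 16 h the medium was replaced with medium containing 5% charcoal-treated FBS. Cells got atRA plus test compound at 10-, 40- or 200-fold excess (0.2, 0.8, 4 μM) for 6 h. Luciferase and β-galactosidase were read by chemiluminescence.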

[3] = biological target: T1, Retinoic acid receptor alpha (Homo sapiens); experiment: Transactivation of Gal4-LBD fused human RARalpha (156 to 454) transfected in african green monkey CV1 cells assessed as luciferase activity at 2 uM after 6 hrs by Dual-light chemiluminescent assay; assay type: cell-based; details: CV-1
[4] = system: MIA PaCa-2; experiment: Antiproliferative activity against human MIAPaCa2 cells at 4 uM after 48 hrs by MTT assay; assay type: functional; details: MIA PaCa-2, 48 h
Outline: (§3)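 Epithelial cancer lines came from ATCC and were seeded the day before in complete medium: PC-3, SkOV3 and A549 at 3,000/well; MiaPaCa-2 and BxPC-3 at 4,000; T-47D and MDA-MB-468 at 5,000. Medium was switched to 0.5% FBS just before exposure to 4 μM. Read-out was MTT (4 h, 37 °C), SDS/HCl solubilisation, A595 minus cell-free blank. Growth inhibition was taken versus DMSO (≤0.1% v/v) controls, ≥2 experiments in triplicate.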

[5] = system: Jurkat; experiment: Induction of apoptosis in human Jurkat T cells assessed as induction of DEVDase activity at 1 uM after 4 hrs by fluorescence assay; assay type: functional, cell-based; outline: as §1
[6] = biological target: T2, Retinoic acid receptor beta (Homo sapiens) (UniProt P10826); experiment: Transactivation of Gal4-LBD fused human RARbeta (169 to 448) transfected in african green monkey CV1 cells assessed as luciferase activity at 2 uM after 6 hrs by Dual-light chemiluminescent assay; assay type: cell-based; details: CV-1
T2 sequence (whole entry): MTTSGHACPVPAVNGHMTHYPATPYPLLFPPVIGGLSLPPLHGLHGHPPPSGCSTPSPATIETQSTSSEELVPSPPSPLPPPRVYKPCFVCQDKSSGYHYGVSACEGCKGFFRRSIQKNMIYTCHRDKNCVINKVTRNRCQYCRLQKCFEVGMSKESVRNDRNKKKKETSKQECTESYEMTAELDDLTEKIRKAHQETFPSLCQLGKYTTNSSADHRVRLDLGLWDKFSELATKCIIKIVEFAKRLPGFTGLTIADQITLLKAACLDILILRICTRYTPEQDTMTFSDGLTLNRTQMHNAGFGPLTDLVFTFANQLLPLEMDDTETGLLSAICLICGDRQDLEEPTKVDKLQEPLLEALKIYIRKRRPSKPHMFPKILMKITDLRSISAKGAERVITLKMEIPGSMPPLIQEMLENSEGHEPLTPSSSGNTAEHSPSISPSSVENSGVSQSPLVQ
Outline: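 Transfected CV-1 cells carried Gal4-LBD constructs: hRARα 156–462, hRARβ 169–448, hRARγ 178–454 or mRXRα 218–467. Transfection used 10 ng Gal4-LBD, 100 ng UAS-luciferase and 25 ng β-gal vector. After 16 h the medium was changed to 5% charcoal-treated FBS. Cells were stimulated with 2 μM analog for 6 h (RARα, RARβ, RXRα) or 20 h (RARγ). Reference agonists were 1 μM atRA (RARα) and 1 μM 9cRA (RXRα). Luciferase and β-galactosidase were read by chemiluminescence.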

[7] = system: MDA-MB-468; experiment: Antiproliferative activity against human MDA-MB-468 cells at 4 uM after 48 hrs by MTT assay; assay type: functional; details: MDA-MB-468, 48 h; outline: as §3
[8] = system: Jurkat; experiment: Antiproliferative activity against human Jurkat T cells after 48 hrs by MTT assay
[9] = biological target: T2, Retinoic acid receptor beta (Homo sapiens); experiment: Inhibition of transactivation activity of Gal4-LBD fused human RARbeta (169 to 448) transfected in atRA-stimulated african green monkey CV1 cells at 4 uM after 6 hrs by Dual-light chemiluminescent assay; assay type: cell-based; details: CV-1; outline: as §2
[10] = system: PC-3; experiment: Antiproliferative activity against human PC3 cells at 4 uM after 48 hrs by MTT assay; assay type: functional; details: PC-3, 48 h; outline: as §3
[11] = system: SK-OV-3; experiment: Antiproliferative activity against human SKOV3 cells at 4 uM after 48 hrs by MTT assay; assay type: functional; details: SK-OV-3, 48 h; outline: as §3
[12] = biological target: T3, Retinoic acid receptor gamma (Homo sapiens) (UniProt P13631); experiment: Inhibition of transactivation activity of Gal4-LBD fused human RARgamma (178 to 454) transfected in atRA-stimulated african green monkey CV1 cells at 4 uM after 20 hrs by Dual-light chemiluminescent assay; details: CV-1
T3 sequence (whole entry): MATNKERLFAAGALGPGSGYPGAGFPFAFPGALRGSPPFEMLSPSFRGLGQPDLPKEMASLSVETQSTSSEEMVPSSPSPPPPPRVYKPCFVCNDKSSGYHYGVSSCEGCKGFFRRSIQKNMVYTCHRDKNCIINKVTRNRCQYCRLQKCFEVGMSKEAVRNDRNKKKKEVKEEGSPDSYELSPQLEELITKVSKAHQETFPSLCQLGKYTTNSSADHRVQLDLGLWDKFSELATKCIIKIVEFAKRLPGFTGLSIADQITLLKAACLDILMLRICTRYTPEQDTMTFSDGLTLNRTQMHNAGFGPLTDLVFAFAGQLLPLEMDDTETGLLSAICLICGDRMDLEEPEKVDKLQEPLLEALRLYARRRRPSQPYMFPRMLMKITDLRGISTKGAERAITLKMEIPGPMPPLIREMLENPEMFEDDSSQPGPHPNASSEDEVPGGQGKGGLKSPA

[13] = system: T47D; experiment: Antiproliferative activity against human T47D cells at 4 uM after 48 hrs by MTT assay; assay type: functional; outline: as §3
[14] = system: A549; experiment: Antiproliferative activity against human A549 cells at 4 uM after 72 hrs by MTT assay; assay type: functional; details: A549, 72 h; outline: as §3
[15] = system: BXPC-3; experiment: Antiproliferative activity against human BxPC3 cells at 4 uM after 48 hrs by MTT assay; assay type: functional; details: BXPC-3, 48 h; outline: as §3
[16] = biological target: T1, Retinoic acid receptor alpha (Homo sapiens); experiment: Inhibition of transactivation activity of Gal4-LBD fused human RARalpha (156 to 454) transfected in atRA-stimulated african green monkey CV1 cells at 4 uM after 6 hrs by Dual-light chemiluminescent assay; assay type: cell-based; details: CV-1; outline: as §2
[17] = biological target: T4, Retinoic acid receptor RXR-alpha (Mus musculus, UniProt P28700); experiment: Transactivation of Gal4-LBD fused mouse RXRalpha (218 to 467) transfected in african green monkey CV1 cells assessed as luciferase activity at after 6 hrs by Dual-light chemiluminescent assay; assay type: cell-based, CV-1
T4 sequence (P28700 whole entry): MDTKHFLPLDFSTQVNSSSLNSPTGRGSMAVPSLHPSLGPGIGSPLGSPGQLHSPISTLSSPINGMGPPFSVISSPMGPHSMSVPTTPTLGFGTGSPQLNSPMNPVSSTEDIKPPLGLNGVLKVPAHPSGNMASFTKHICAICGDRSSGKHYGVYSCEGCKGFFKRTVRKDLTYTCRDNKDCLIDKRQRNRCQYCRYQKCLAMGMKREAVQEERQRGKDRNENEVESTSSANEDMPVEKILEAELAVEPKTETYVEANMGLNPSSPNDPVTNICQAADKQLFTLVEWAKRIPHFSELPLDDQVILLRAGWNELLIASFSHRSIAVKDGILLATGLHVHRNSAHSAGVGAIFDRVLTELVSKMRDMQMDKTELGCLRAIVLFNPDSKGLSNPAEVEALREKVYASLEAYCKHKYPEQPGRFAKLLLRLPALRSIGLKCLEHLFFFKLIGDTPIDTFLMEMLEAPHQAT

[18] = system: Jurkat; experiment: Antiproliferative activity against human Jurkat T cells at 62.5 nM after 48 hrs by MTT assay; assay type: functional, cell-based
Outline: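 Jurkat T cells were resuspended at 10^5 cells/mL in RPMI with 0.5% FBS (10,000/well) and seeded immediately before dosing at 62.5 nM–2 μM for two days. Viability was read by MTT (4 h, 37 °C), formazan dissolved in 10% SDS/10 mM HCl, A595 with cell-free background subtracted. Values are relative to DMSO controls (≤0.1% v/v); at least two experiments in triplicate.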

| Structure (SMILES) | Activity [1] | inhibition ([2]; CV-1, 4 uM, in the assay text read “at 4 uM” for “at 0.2 uM”) [%] | Activity [3] | inhibition at 4 µM [4] [%] | Activity [5] | Activity [6] | inhibition at 4 µM [7] [%] | IC50 [8] [µM] | Activity [9] | inhibition at 4 µM [10] [%] | inhibition at 4 µM [11] [%] | Activity [12] | inhibition at 4 µM [13] [%] | inhibition at 4 µM [14] [%] | inhibition at 4 µM [15] [%] | inhibition ([2]; CV-1, 0.2 uM) | inhibition [16] [%] | EC50 [17] [µM] | Activity [18] |
| --- | --- | --- | --- | --- | --- | --- | --- | --- | --- | --- | --- | --- | --- | --- | --- | --- | --- | --- | --- |
| COCCOCOc1ccc(C(=O)/C=C/c2ccc(C(=O)O)cc2)cc1C12CC3CC(CC(C3)C1)C2 | Active | 90 | inactive | 74.9 | Active | inactive | 72.4 | 0.287 | Active | 92.1 | 61.5 | Active | 50.6 | 42.1 | 96.6 |  |  |  |  |
| Cc1cc(O)c(C23CC4CC(CC(C4)C2)C3)cc1-c1ccc2cc(C(=O)O)ccc2c1Cl |  |  | inactive | 91.5 | Active | inactive | 59.2 | 0.435 | inactive | 97.7 | 87 | inactive | 55.8 | 88.1 | 94.7 | inactive | 27 |  |  |
| COCCOCOc1cc(C)c(-c2ccc(/C=C/C(=O)O)cc2Cl)cc1C12CC3CC(CC(C3)C1)C2 |  |  | inactive | 63.3 |  | inactive | 42 | 1.87 | inactive | 72 | 80.1 | inactive | 29.1 | 51.1 | 45.8 | inactive | 27 | 0.6 |  |
| C/C(=C/c1ccc(C(=O)O)cc1)c1ccc(O)c(C23CC4CC(CC(C4)C2)C3)c1 | Active |  | inactive | 76.1 | Active | inactive | 76.7 | 0.082 |  | 92.3 | 67 |  | 62.7 | 79 | 95.7 |  |  |  |  |
| Cc1cc(O)c(C23CC4CC(CC(C4)C2)C3)cc1-c1ccc(/C=C/C(=O)O)cc1Cl |  |  | inactive | 26.3 |  | inactive | 24.9 | 1.41 | inactive | 68.7 | 65.1 | inactive | 24.2 | 23.7 | 36 | inactive |  | 0.576 | inactive |
